Source: PubChem (Broad Institute)
In the library only some 1.7% were active in any assay of this set; here they are far more common.
CFTR F508del cor: F508del CFTR correction, initial screen, CFBE line, single point. CFBE cells, YFP halide quenching; stimulated with forskolin plus potentiator P3; % fluorescence drop versus neutral controls. activity (quench increase), % at 7.58 µM. hit rate 0.36% among 350,000;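 active = mean added fluorescence quench of at least 8% versus neutral control, with both replicates also reaching 8%; inconclusive = only one of the mean or replicate conditions met; inactive = mean below 8% and not both replicates reaching 8%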;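 note: cells transiently co-express mutant CFTR-F508del with the halide-sensitive YFP; corrector assay measuring rescue of mutant channel to the surface after 24 h compound exposure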
Cneo AK release: Cryptococcus neoformans cell lysis inducers, primary screen, AK release luminescence, single concentration; hit rate 0.2% among 360,000; AID 651654, 2012; lysis activity, % at 15 µM; C. neoformans lysis, adenylate kinase release luminescence, 4 h; normalised: neutral wells 0, clomiphene wells 100;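 active = mean lysis activity across replicates of at least 80%, whatever share of replicates individually reach that level; inactive = mean lysis activity below 80%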
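Material: C. neoformans cells; Schedule: 4 h static compound exposure, 37 °C, read 1 h post-reagent; Measured by: adenylate kinase release luminescence; Read-out: signal increase indicating cell lysis; Controls: Clomiphene as positive lysis control.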
rRNA inh HTS: reduced GFP signal of wild-type E. coli, primary screen, bacterial rRNA inhibitor project, GFP/RFP fluorescence, OD600, single point | E. coli WT GFP vs humanized-ribosome RFP mutants, 24 h; hits give low values; DMSO median 0, no signal -100 | GFP signal change (wild-type ribosome), % (no concentration beside the values) | hit rate 1.6% among 350,000 | AID 720706, 2013;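 active = significant combined selectivity score with lowered wild-type GFP, culture density cut under 30%, mutant RFP and density less affected; inactive = any of these conditions unmet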
CaV13 ICDI inh: Primary screen for inhibitors of IQ motif and Ca2+-dependent inactivation inhibitor domain binding in CACNA1D, Förster resonance energy transfer in living cells, …. HEK cells, CFP/YFP FRET ICDI-IQ, plate reader, 10 min; percent FRET-ratio fall versus neutral wells. inhibition, % at 12.3 µM. hit rate 0.098% among 340,000. AID 743397;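 active = mean replicate inhibition of at least 30% and at least 1% of replicates passing that level; inconclusive = only one of the two criteria is met; inactive = neither criterion is met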;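 note: 0% = median of the neutral control wells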
AID977621: growth inhibition of wild-type GFP E. coli, dose response, H69 mutant RFP, cherry-pick; shares compounds with rRNA inh HTS; E. coli wild-type GFP strain growth, fluorescence, 24 h; activity change, negative = inhibition at 50 µM; 1,900 tested, under 10 active; AID 977621, 2014;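 active = Wild-type ribosome reporter drop at least double the humanized mutant ribosome reporter drop, growth loss under a set limit; inconclusive = no clear call, values can overlap the other calls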;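 note: wild-type GFP and H69 mutant RFP strains grown together 50/50 in each well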
AID977628: E. coli growth inhibition, wild-type GFP versus h24 humanized RFP strain, dose response, h24 mutant RFP vs wild-type GFP, cherry-pick; 1,900 tested, under 10 active; E. coli WT GFP strain growth, fluorescence, 24 h; activity change, negative = inhibition at 50 µM; shares compounds with rRNA inh HTS;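 active = compound lowering the normal-ribosome reporter at least twice as much as the humanized-ribosome reporter, growth loss under a set limit; inconclusive = no clear call, values can overlap the other calls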;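 note: wild-type GFP and h24 humanized RFP strains co-cultured 1 to 1 per well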
* hit, by the source's call; ? = inconclusive; / = no result shown.

SMILES	CFTR F508del cor	Cneo AK release	rRNA inh HTS	CaV13 ICDI inh	AID977621	AID977628
Cc1ccn2c(Nc3ccccc3)c(-c3ccccn3)nc2c1	-3	2	7	-5	/	/
O=C(Cn1cc(COc2c(F)c(F)cc(F)c2F)nn1)c1ccc(O)cc1	0	-4	-18*	-7	?	/
COC(=O)CNC(=O)COC(=O)c1ccc(Cl)nc1	4	2	-19*	-5	-8.5	-5.9
COCC(=O)N(C)C[C@H]1Oc2cc(-c3ccc(C#N)cc3)ccc2S(=O)(=O)N([C@@H](C)CO)C[C@@H]1C	3	0	9	/	/	/
C[C@H](CO)N1C[C@H](C)[C@@H](CN(C)Cc2ccncc2)OCc2ccccc2-c2c(n(C)c3ccccc23)C1=O	1	0	-22*	/	3.5	/
Cc1ccc(S(=O)(=O)N2CCCCC2C(=O)N2CCN(c3ccccc3F)CC2)cc1 (stereo not drawn)	-4	/	-20*	-9	4.2	-12
C[C@H](CO)N1C[C@H](C)[C@H](CN(C)S(C)(=O)=O)Oc2c(NS(=O)(=O)c3ccccc3)cccc2C1=O	-1	-6	5	/	/	/
Cc1cccc(C)c1NC(=O)C1(C)CSCC(=O)N1CCOc1ccccc1 (stereo not drawn)	1	/	-22*	-6	-12	-18
C[C@H](NC(=O)C[C@@H]1CC[C@@H]2[C@H](COC[C@@H](O)CN2C(=O)Nc2cccc(F)c2)O1)c1ccccc1	-2	90*	-17	/	/	/
CCc1ccc(CN2CCCC(CNS(=O)(=O)c3ccc(OC)cc3)C2)cc1 (stereo not drawn)	2	/	-22*	-2	-16	?
COc1ccc(Cl)cc1NC(=O)CN(C)CC(=O)Nc1ccccc1-c1ccccc1	2	0	-24*	-7	-9.7	/
O=C(NCCc1ccc(O)cc1)c1[nH]c(C(F)(F)F)nc1-c1ccccc1	-6	3	-23*	-4	-2.2	?
COc1ccc(-c2cnc3c(c2)C(=O)N([C@@H](C)CO)C[C@@H](C)[C@H](CN(C)Cc2ccccc2)O3)cc1	1	-3	0	/	/	/
C[C@H]1CN([C@@H](C)CO)C(=O)Cc2cc(NC(=O)Cc3ccccc3)ccc2O[C@@H]1CN(C)C	3	-1	7	/	/	/
C/C=C/c1ccc2c(c1)O[C@H](CN(C)C(=O)C1CCC1)[C@H](C)CN([C@H](C)CO)S2(=O)=O	0	/	0	/	/	/
COc1cc(OC)cc(C(=O)N[C@H](C(=O)OCC(=O)Nc2ccc(C)cc2C)C(C)C)c1	2	-2	-8	-5	/	/
Cc1ccc(NS(=O)(=O)c2ccc(-c3cnc(C4CC4)o3)cc2)cc1	7	-1	-64	-8	/	/
Cc1noc(C)c1NC(=O)N(C)C[C@H]1Oc2ccc(NS(=O)(=O)c3c(C)noc3C)cc2C(=O)N([C@@H](C)CO)C[C@H]1C	1	/	4	/	/	/
N=c1c2c(-c3ccccc3)c(-c3ccccc3)n(Cc3ccco3)c2ncn1CCO	/	2	/	/	/	/
C[C@H](NC(=O)[C@H]1[C@H](CO)[C@H]2Cn3c(ccc(-c4ccncc4)c3=O)[C@H]2N1C)c1ccccc1	/	-1	-1	/	/	/
COc1ccc(S(=O)(=O)N[C@@H]2C=C[C@H](CC(=O)N3CCC(Cc4ccccc4)CC3)O[C@@H]2CO)cc1	-4	3	-7	/	/	/
COc1ccccc1C1CCN(Cc2cccc([N+](=O)[O-])c2)CC1	0	/	-24*	-4	/	?
O=C(Nc1ccc(S(=O)(=O)Nc2ncccn2)cc1)c1cnc(Cl)c(Cl)c1	0	/	27	-8	/	/
COC(=O)c1sccc1NC(=O)Cc1ccc(OC)cc1	/	/	-27*	-4	-15	/
O=C(Nc1ccc(C(=O)Nc2ccccc2Cl)cc1)c1cccnc1	-1	-1	-20*	-3	-1.8	-11
SMILES	CFTR F508del cor	Cneo AK release	rRNA inh HTS	CaV13 ICDI inh	AID977621	AID977628
CCNC(=O)C1(C)CCCN(Cc2cccc3ccccc23)C1 (stereo not drawn)	0	-1	-23*	-5	/	?
CC(=O)Nc1ccc(OCC(=O)N2CCC(Cc3ccccc3)CC2)cc1	2	/	-20*	-7	-26	/
O=S(=O)(Nc1ccccc1N1CCCCC1)c1cccs1	-1	-6	-33*	-5	-4.5	-8.4
CC(C)Cn1c(=O)c2ccccc2c2ccccc2c1=O	3	-1	-28*	-10	-5.1	/
Cc1ccccc1Nc1c([N+](=O)[O-])cncc1[N+](=O)[O-]	0	1	7	-19	/	/
Cc1cccc(N2Cc3ccc(Br)cc3C2)c1	-2	/	-21*	-4	-10	-3.8
COc1ccc2sc(N3C(=O)CC(Cc4cccc(C)c4)C3=O)nc2c1 (stereo not drawn)	-1	-2	-33*	-7	/	?
O=C1CN(S(=O)(=O)Cc2ccccc2)C[C@H]2[C@H](c3ccc(C#Cc4cccc(F)c4)cc3)[C@@H](CO)N12	5	/	6	/	/	/
O=C(COc1cc(F)ccc1[N+](=O)[O-])NCCCc1ccccc1	0	/	-27*	-3	-1.4	-7.2
C/C(=N/OC(=O)c1ccc(C)cc1)c1cccs1	/	-6	/	-1	/	/
Fc1ccccc1C1CCN(Cc2nc(COc3ccccc3)no2)C1 (stereo not drawn)	2	0	-16*	-6	-8.3	-2
[O-][n+]1ccccc1/C=C/c1ccccc1	0	/	-26*	-2	-11	?
CN(CC(=O)Nc1ccc(F)cc1)C(=O)c1cccc(S(=O)(=O)N2CCN(c3ccccc3)CC2)c1	0	4	-7	-7	/	/
C[C@H](CO)N1C[C@H](C)[C@H](CN(C)C(=O)NC2CCCC2)Oc2ncc(-c3cc4ccccc4o3)cc2C1=O	1	16	-6	/	/	/
COc1ccc(NC(=O)c2nc[nH]c2C(=O)N(C)Cc2ccccc2)cc1	2	-1	-19*	-11	?	/
COC(=O)c1ccc(C(=O)Nc2ccc3nc(-c4ccncc4)[nH]c3c2)cc1	-5	0	-28*	-21	-3.4	-3.2
Cc1ccc2c(Cl)c(C)c(N3CCCC3)nc2n1	-1	29	-36*	-2	/	/
O=C(CCN1CCCCC1)NCC[C@H]1CC[C@@H](NC(=O)C2CCC2)[C@@H](CO)O1	-2	-2	1	/	/	/
CN(C)S(=O)(=O)c1cccc(NC(=O)c2ccc3c(c2)S(=O)(=O)N=C2CCCCCN23)c1	-3	4	-20*	-6	-13	-10
Cc1cccc(-c2cc3nc4c(c(N5CCC6(CC5)OCCO6)n3n2)CCCC4)c1	0	-1	9	-9	/	/
